# pEC50: −log10 of the molar value.
# How the values were obtained:
# [1] = Permeability of the compound at pH 7.4 by PAMPA; format: ADME; details: for Papp: PAMPA, read-out: permeability; for permeability: pampa, BLD = below limit of detection
# How it was run: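 Compound (10 mM DMSO stock) was diluted in system solution buffer pH 7.4 and placed in the donor chamber of a PAMPA sandwich whose membrane was coated with GIT lipid. Acceptor buffer filled the acceptor chamber, and the assembly was stirred for 30 min. Donor and acceptor UV spectra (250–500 nm) were compared with a reference to give the permeability coefficient. Run in triplicate.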
# HEK293 = assay: Cytotoxicity against HEK293 cells after 72 hrs by Cell Titre Glo assay; format: cell-based; details: Homo sapiens, HEK293, 72 h
# How it was run: (§1)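 Human cells grown to 80% confluence were plated in 384-well format and received compound dilutions by pin tool. After 72 h at 37 °C in 5% CO2, viability was measured by CellTiter-Glo luminescence.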
# HepG2 = assay: Cytotoxicity against human HepG2 cells after 72 hrs by Cell Titre Glo assay; format: cell-based; details: HepG2, 72 h; how it was run: as §1
# BJ = assay: Cytotoxicity against human BJ cells after 72 hrs by Cell Titre Glo assay; format: cell-based; how it was run: as §1
# [2] = Kinetic solubility of the compound in PBS buffer at pH 7.4 after 18 hrs by UV spectrophotometric analysis; format: physicochemical; details: PBS buffer, pH 7.4; read-out: Kinetic_solubility
# How it was run: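 Compound from a 10 mM stock was added to PBS pH 7.4 and left 18 h at room temperature. The suspension was filtered, and the filtrate was mixed 1:1 with 1-propanol. Solubility was derived from UV spectrum AUC (250–500 nm) relative to a 1-propanol/PBS reference. Run in triplicate.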
# [3] = tested on: Trypanosoma brucei brucei; assay: Antitrypanosomal activity against Trypanosoma brucei brucei 221 after 48 hrs by Cell Titre Glo assay; format: functional, organism-based; details: Trypanosoma brucei, 221, 48 h
# How it was run: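 Bloodstream-form parasites grown in HMI-9 with 10% heat-inactivated FBS, 10% Serum Plus and penicillin/streptomycin at 37 °C, 5% CO₂, to 1 × 10⁶ cells/mL. Diluted to 1 × 10⁴ cells/mL, then dosed with a DMSO dilution series by pin transfer. Incubated 48 h at 37 °C, 5% CO₂. Viability read by CellTiter-Glo luminescence. EC₅₀ from a variable-slope sigmoidal fit. Mean of six replicates, errors as 95% CI.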
# Raji = assay: Cytotoxicity against human Raji cells after 72 hrs by Cell Titre Glo assay; format: cell-based; how it was run: as §1
SMILES,Papp [1],pEC50 (HEK293),pEC50 (HepG2),pEC50 (BJ),solubility kinetic at 18 h [2],pEC50 [3],pEC50 (Raji),permeability [1]
O=C(Nc1ccc(F)c(-c2nc3ccccc3o2)c1)c1cc([N+](=O)[O-])ccc1Cl,366 ×10⁻⁶ cm/s,< 4.60,< 4.60,< 4.60,0.27 µM,6.77,< 4.60,–
COc1ccc(NC(=O)c2cc([N+](=O)[O-])ccc2Cl)cc1-c1nc2ccccc2s1,–,< 4.60,< 4.60,< 4.60,0.26 µM,5.44,< 4.60,BLD
Cc1cc(NC(=O)c2cc([N+](=O)[O-])ccc2Cl)cc(-c2nc3ccccc3s2)c1O,48 ×10⁻⁶ cm/s,< 4.60,< 4.60,< 4.60,0.43 µM,< 5.00,< 4.60,–
O=C(Nc1cc(-c2nc3ccccc3s2)ccc1Cl)c1cc([N+](=O)[O-])ccc1Cl,–,< 4.60,< 4.60,< 4.60,0.1 µM,6.62,< 4.60,BLD
O=C(Nc1ccc(Cl)c(-c2nc3ccccc3s2)c1)c1cc([N+](=O)[O-])ccc1Cl,3 ×10⁻⁶ cm/s,< 4.60,< 4.60,< 4.60,0.41 µM,6.49,< 4.60,–
Cc1ccc(-c2nc3ccccc3s2)cc1NC(=O)c1cc([N+](=O)[O-])c(N(C)C)cc1Cl,< 1 ×10⁻⁶ cm/s,< 4.60,< 4.60,< 4.60,0.03 µM,6.33,< 4.60,–
Cc1ccc(-c2nc3ccccc3s2)cc1NC(=O)c1cc([N+](=O)[O-])c(N2CCC(C(=O)O)CC2)cc1Cl,17 ×10⁻⁶ cm/s,< 4.60,< 4.60,< 4.60,0.59 µM,6.30,< 4.60,–
CCOC(=O)Cc1cc(Cl)c(C(=O)Nc2cc(-c3nc4ccccc4s3)ccc2C)cc1[N+](=O)[O-],10 ×10⁻⁶ cm/s,< 4.60,< 4.60,< 4.60,0.19 µM,6.28,< 4.60,–
COc1ccc(-c2nc3ccccc3s2)cc1NC(=O)c1cc([N+](=O)[O-])c(N2CCC(C(=O)O)CC2)cc1Cl,5 ×10⁻⁶ cm/s,< 4.60,< 4.60,< 4.60,0.21 µM,6.19,< 4.60,–
COC(=O)C1CCN(c2cc(Cl)c(C(=O)Nc3cc(-c4nc5ccccc5s4)ccc3OC)cc2[N+](=O)[O-])CC1,< 1 ×10⁻⁶ cm/s,< 4.60,< 4.60,< 4.60,0.17 µM,6.14,< 4.60,–
O=C(O)COc1cc(Cl)c(C(=O)Nc2cccc(-c3nc4ccccc4s3)c2)cc1[N+](=O)[O-],< 1 ×10⁻⁶ cm/s,< 4.60,< 4.60,< 4.60,6.7 µM,6.10,< 4.60,–
O=C(Nc1cccc(-c2nc3ccccc3s2)c1)c1cc([N+](=O)[O-])c(O)cc1Cl,307 ×10⁻⁶ cm/s,< 4.60,< 4.60,< 4.60,2.2 µM,< 4.48,< 4.60,–
O=C(Nc1nc(-c2cccc(F)c2)cs1)c1cc([N+](=O)[O-])ccc1Cl,3 ×10⁻⁶ cm/s,5.06,4.74,4.62,0.78 µM,5.46,4.96,–
O=C(Nc1nc2ccc(F)cc2s1)c1cc([N+](=O)[O-])ccc1Cl,10 ×10⁻⁶ cm/s,< 4.57,< 4.57,< 4.57,0.57 µM,5.25,< 4.57,–
O=C(Nc1nc2ccc(Cl)cc2s1)c1cc([N+](=O)[O-])ccc1Cl,138 ×10⁻⁶ cm/s,< 4.57,< 4.57,< 4.57,1.2 µM,5.09,< 4.57,–
O=C(Nc1nc2c(Cl)cccc2s1)c1cc([N+](=O)[O-])ccc1Cl,242 ×10⁻⁶ cm/s,< 4.57,< 4.57,< 4.57,0.72 µM,4.92,4.82,–
O=C(Nc1ccccc1-c1nc2ccccc2s1)c1cc([N+](=O)[O-])ccc1Cl,–,< 4.57,< 4.57,< 4.57,–,< 4.48,< 4.57,–
O=C(CNc1ccc(-c2nc3ccccc3s2)cc1)c1cc([N+](=O)[O-])ccc1Cl,–,< 4.57,< 4.57,< 4.57,–,< 4.80,< 4.57,–
O=C(Nc1cccc(-c2nc3ccccc3[nH]2)c1)c1cc([N+](=O)[O-])ccc1Cl,352 ×10⁻⁶ cm/s,< 4.57,< 4.57,< 4.57,1.4 µM,4.59,4.68,–
O=C(Nc1ccc(-c2ccccc2)cc1)c1cc([N+](=O)[O-])ccc1Cl,26 ×10⁻⁶ cm/s,< 4.57,< 4.57,< 4.57,0.12 µM,5.72,< 4.57,–
O=C(Nc1cccc(-c2ccccc2)c1)c1cc([N+](=O)[O-])ccc1Cl,–,4.66,< 4.57,< 4.57,0.41 µM,5.92,< 4.57,BLD
Cc1ccc(-c2nc3ccccc3o2)cc1NC(=O)c1cc([N+](=O)[O-])ccc1Cl,–,< 4.85,< 4.85,< 4.85,0.31 µM,7.70,< 4.85,BLD
COc1ccc(-c2nc3ccccc3o2)cc1NC(=O)c1cc([N+](=O)[O-])ccc1Cl,274 ×10⁻⁶ cm/s,< 4.60,< 4.60,< 4.60,0.09 µM,6.92,< 4.60,–
Cc1cc(NC(=O)c2cc([N+](=O)[O-])ccc2Cl)cc(-c2nc3ccccc3o2)c1O,105 ×10⁻⁶ cm/s,< 4.60,< 4.60,< 4.60,0.09 µM,6.66,< 4.60,–
O=C(Nc1ccc(Cl)cc1)c1cc([N+](=O)[O-])ccc1Cl,–,< 4.57,< 4.57,< 4.57,–,–,< 4.57,–
